The record followed here is ChEMBL document CHEMBL1145399, “Design, synthesis, and pharmacology of novel 7-substituted 3,4-dihydro-2H-1,2,4-benzothiadiazine 1,1-dioxides as positive allosteric modulators of AMPA receptors” (J Med Chem, 2007).

Molecules are shown by their SMILES.

For test [1], the system named is Oocyte. As to the kind of experiment: Activity at Wistar rat cortex AMPA receptor expressed in Xenopus laevis oocytes assessed as 2-fold increase of (S)-AMPA-induced current. The format is cell-based. In a few lines:
(§1)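 Two-electrode voltage clamp on Xenopus oocytes injected with rat cortex poly(A+) mRNA. Current is evoked by (S)-AMPA at 10 µM with drug co-applied. Compounds alone were checked on the holding current. Mean ± SEM, n ≥ 2–3.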

Test [2] relates to Oocyte. As to the kind of experiment: Activity at Wistar rat cortex AMPA receptor expressed in Xenopus laevis oocytes assessed as 5-fold increase of (S)-AMPA-induced current. The format is cell-based. The gist of the method: as §1
The test system of test [3] is Oocyte. Put plainly: Activity at Wistar rat cortex AMPA receptor expressed in Xenopus laevis oocytes assessed as maximum increase of (S)-AMPA-induced current. Type of test: cell-based. The gist of the method: as §1
Test [4] in a line: Activity at Wistar rat cortex AMPA receptor expressed in Xenopus laevis oocytes assessed as effect on (S)-AMPA-induced current. The format is cell-based. Particulars: Oocyte. The gist of the method: as §1
The next test relates to Hippocampus. Put plainly: Increase in (S)-AMPA-stimulated [3H]noradrenaline release in Wistar rat hippocampus at 30 uM relative to control. The format is functional. In a few lines: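 Rat hippocampal slices preloaded with [³H]-noradrenaline. Release is stimulated by (S)-AMPA, with drug at 30 µM. Drug alone was compared with basal DMSO control release. Result is the % increase in AMPA-evoked release.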

With `CN1CN(C)S(=O)(=O)c2ccccc21`, the Activity is 37 µM in the test on Oocyte [1], 127 µM in the test on Oocyte [2] and more than 1700% with Oocyte [3].
In the case of `CN1C=NS(=O)(=O)c2ccccc21`, the Activity is 450 µM with Oocyte [1] and more than 1000 µM in the test on Oocyte [2].
As for `CCN1CNS(=O)(=O)c2cc(C)ccc21`, the Activity in the test with Oocyte [1] is 25 µM; in the test with Oocyte [2] it was 95 µM; in the test with Oocyte [3] it was more than 1300%.
Take `CCN1CNS(=O)(=O)c2cc(OC)ccc21`: the Activity with Oocyte [1] is 68 µM; in the test on Oocyte [2], 190 µM; in the test on Oocyte [3], more than 600%.
Regarding `CCN1CNS(=O)(=O)c2cc(C(=O)O)ccc21`, the Activity in the test on Oocyte [1] and in the test with Oocyte [2] was more than 100 µM throughout.
Consider `CCN1CN(C)S(=O)(=O)c2cc(Cl)ccc21`, for which the Activity in the test with Oocyte [1] was 21 µM; in the test with Oocyte [2], 64 µM; with Oocyte [3] it was more than 1100%.
As to `CCN1CNS(=O)(=O)c2ccccc21`, the Activity in the test on Oocyte [1] was 14 µM; with Oocyte [2], 38 µM; in the test on Oocyte [3], more than 1800%.
Regarding `CCN1CNS(=O)(=O)c2cc([N+](=O)[O-])ccc21`, the Activity in the test with Oocyte [1] was 16 µM; with Oocyte [2] it was 45 µM; with Oocyte [3] it was more than 1000%.
With `Cc1ccc2c(c1)S(=O)(=O)N=CN2C`, the Activity was 320 µM with Oocyte [1], 650 µM in the test with Oocyte [2] and more than 600% with Oocyte [3].
Turning to `CN1C=NS(=O)(=O)c2cc(Cl)ccc21`, the Activity in the test on Oocyte [1] and in the test on Oocyte [2] was more than 1000 µM in each case.
With `Cc1ccc2c(c1)S(=O)(=O)NCN2C`, the Activity is 21 µM in the test with Oocyte [1], 47 µM in the test on Oocyte [2] and more than 3000% in the test with Oocyte [3].
As for `CCN1C=NS(=O)(=O)c2cc(Cl)ccc21`, the figures for the Activity in the test on Oocyte [1], with Oocyte [2] and in the test on Oocyte [3] were 400 µM, more than 1000 µM and more than 400%, respectively.
Regarding `CCN1CNS(=O)(=O)c2cc(Br)ccc21`, the Activity is 29 µM in the test on Oocyte [1], 78 µM in the test with Oocyte [2] and more than 1100% in the test on Oocyte [3].
Take `CCN1CNS(=O)(=O)c2cc(I)ccc21`: the Activity in the test on Oocyte [1] is 95 µM; with Oocyte [3], more than 400%.
On to `CN1CNS(=O)(=O)c2cc(N)ccc21`, for which the Activity in the test with Oocyte [1] and in the test with Oocyte [2] was more than 300 µM throughout.
One may read the EC50 as the concentration giving half of the maximal effect. Consider `NS(=O)(=O)c1cc2c(cc1Cl)NC(C1CC3C=CC1C3)NS2(=O)=O` (centres undefined) [CYCLOTHIAZIDE], for which the Activity turned out to be 1.6 µM in the test with Oocyte [1], 9.8 µM in the test with Oocyte [2], 844% in the test on Oocyte [3] and 73% in the test with Hippocampus. For the same molecule, in test [4], the EC50 worked out at 7.1 µM.
Consider `CN1CN(C)S(=O)(=O)c2cc(Cl)ccc21`, for which the Activity with Oocyte [1] is 7 µM; in the test with Oocyte [2] it was 17 µM; in the test with Oocyte [3], more than 1900%.
On the same counts, the results for `CN1CNS(=O)(=O)c2cc(Cl)ccc21` are 6 µM, 18 µM and 1740%.
Consider `CCN1CNS(=O)(=O)c2cc(N)ccc21`, for which the Activity in the test with Oocyte [1] and with Oocyte [2] was more than 300 µM each time.
Take `CN1CNS(=O)(=O)c2ccccc21`: the Activity was 22 µM with Oocyte [1], 46 µM with Oocyte [2] and more than 1900% in the test on Oocyte [3].
Consider `CCN1CNS(=O)(=O)c2cc(NC(C)=O)ccc21`, for which the Activity with Oocyte [1] and with Oocyte [2] was more than 300 µM each time.
Regarding `CCN1CNS(=O)(=O)c2cc(C(=O)OC)ccc21`, the Activity with Oocyte [1] and in the test with Oocyte [2] was more than 100 µM in each case.
Take `CN1CNS(=O)(=O)c2cc([N+](=O)[O-])ccc21`: the Activity in the test on Oocyte [1] was 11 µM; with Oocyte [2], 26 µM; with Oocyte [3], more than 1400%.
Regarding `CCN1CNS(=O)(=O)c2cc(C(F)(F)F)ccc21`, the Activity in the test on Oocyte [1] and with Oocyte [2] was more than 300 µM in each case.
Consider `CCN1C=NS(=O)(=O)c2cc(C)ccc21`, for which the Activity with Oocyte [1] was 300 µM; in the test on Oocyte [2], more than 1000 µM; in the test with Oocyte [3] it was more than 300%.
Regarding `CCN1CNS(=O)(=O)c2cc(C(=O)Oc3ccccc3)ccc21`, the Activity with Oocyte [1] is 32 µM; with Oocyte [2] it was 180 µM; in the test on Oocyte [3], more than 600%.
For `CC1Nc2ccc(Cl)cc2S(=O)(=O)N1` (centres undefined), the Activity in the test with Oocyte [1] was 134 µM; in the test with Oocyte [2] it was 509 µM; in the test on Oocyte [3], more than 700%.
For `O=S1(=O)N[C@H]2CCCN2c2ccccc21`, the Activity stood at 24.6 µM with Oocyte [1], 78.2 µM in the test with Oocyte [2], 1260% in the test on Oocyte [3] and 0% with Hippocampus. Besides, the EC50 in test [4] was 130 µM.
